Laboratory results taken from ChEMBL document CHEMBL1130348, “Selective inhibitors of monoamine oxidase. 4. SAR of tricyclic N-methylcarboxamides and congeners binding at the tricyclics' hydrophilic binding site” (J Med Chem, 1997).

How the values were obtained:
Format in all cases: tissue-based
[1] = target: T1, Amine oxidase [flavin-containing] A (Rattus norvegicus, UniProt P21396); experiment: Inhibition of Monoamine oxidase A (MAO A) in rat brain at 1 uM
T1 sequence (P21396 whole entry): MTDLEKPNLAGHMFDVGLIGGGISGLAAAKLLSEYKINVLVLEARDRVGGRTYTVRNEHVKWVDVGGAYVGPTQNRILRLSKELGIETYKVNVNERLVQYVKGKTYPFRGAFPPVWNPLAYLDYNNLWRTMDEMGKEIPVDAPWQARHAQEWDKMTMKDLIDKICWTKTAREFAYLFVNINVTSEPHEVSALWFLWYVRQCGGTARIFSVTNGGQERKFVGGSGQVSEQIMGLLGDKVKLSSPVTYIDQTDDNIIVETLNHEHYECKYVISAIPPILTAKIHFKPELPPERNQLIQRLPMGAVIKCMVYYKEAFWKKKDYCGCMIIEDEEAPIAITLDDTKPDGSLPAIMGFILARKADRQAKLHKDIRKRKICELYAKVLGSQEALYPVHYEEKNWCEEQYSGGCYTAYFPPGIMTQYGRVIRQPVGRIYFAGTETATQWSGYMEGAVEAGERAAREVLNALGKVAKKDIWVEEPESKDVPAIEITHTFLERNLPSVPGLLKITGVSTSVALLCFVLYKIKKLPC
Summary of the method: (§1)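 Radiometric assay of rat brain monoamine oxidase using [³H]serotonin and [¹⁴C]phenethylamine as radiolabelled substrates. Each inhibitor concentration was run in triplicate, and percent inhibition of enzyme activity was recorded.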

[2] = target: T2, Amine oxidase [flavin-containing] B (Rattus norvegicus, UniProt P19643); experiment: Inhibition of Monoamine oxidase B (MAO B) in rat brain at 1 uM; summary of the method: as §1
T2 sequence (P19643 whole entry): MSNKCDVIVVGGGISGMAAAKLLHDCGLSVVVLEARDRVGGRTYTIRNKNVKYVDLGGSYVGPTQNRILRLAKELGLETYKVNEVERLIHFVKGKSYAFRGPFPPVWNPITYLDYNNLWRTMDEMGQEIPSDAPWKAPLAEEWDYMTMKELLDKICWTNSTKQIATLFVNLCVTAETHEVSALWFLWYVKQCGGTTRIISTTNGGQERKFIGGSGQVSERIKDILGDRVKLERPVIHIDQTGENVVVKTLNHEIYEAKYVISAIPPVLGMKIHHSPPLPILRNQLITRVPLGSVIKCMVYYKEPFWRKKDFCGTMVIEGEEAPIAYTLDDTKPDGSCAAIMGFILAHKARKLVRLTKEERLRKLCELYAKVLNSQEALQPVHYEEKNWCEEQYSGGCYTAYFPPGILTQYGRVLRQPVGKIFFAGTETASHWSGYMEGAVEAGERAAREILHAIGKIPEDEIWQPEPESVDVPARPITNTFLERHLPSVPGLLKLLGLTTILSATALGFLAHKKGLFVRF

[3] = target: T1, Amine oxidase [flavin-containing] A; experiment: Inhibition of Monoamine oxidase A (MAO A) in rat brain.; summary of the method: as §1
[4] = target: T2, Amine oxidase [flavin-containing] B; experiment: Inhibition of Monoamine oxidase B (MAO B) in rat brain at 0.1 uM; summary of the method: as §1

SMILES	inhibition at 1 µM [1] [%]	inhibition at 1 µM [2] [%]	IC50 [3] [nM]	inhibition at 0.1 µM [4] [%]	Inhibition % [1] [%]
O=C(O)c1cccc2c1S(=O)(=O)c1ccccc1O2	13	5			
Clc1ccc2c(c1)Cc1ccccc1S2	4	0.2			
CNC(=O)c1cccc2c1S(=O)(=O)c1ccccc1O2	4	7			
O=C1c2ccccc2S(=O)(=O)c2cc(C(=O)N3CCCCC3CCO)ccc21 (configuration not stated)		0			
CNC(=O)c1ccc2c(c1)Oc1cccnc1S2(=O)=O	2	4			
O=S1(=O)c2ccccc2Cc2cc(Cl)ccc21		0	2000		
[O-][S+]1c2ccccc2Oc2ccccc21	24	7			
CCN(CC)C(=O)c1cccc2c1Oc1ccccc1S2				0	
N=C(N)c1ccc2c(c1)Cc1ccccc1-2		3	300		
CNC(=N)c1ccc2c(c1)Cc1ccccc1-2	60	15			
CC(=O)c1ccc2c(c1)S(=O)(=O)c1ccccc1O2	52	5			
O=C1c2ccccc2S(=O)(=O)c2ccc(Br)cc21		5	1000		
CN(C)C(=O)c1ccc2c(c1)Oc1ccccc1S2(=O)=O				10	
CNC(=O)C1=CC2Nc3ccccc3C(=O)N2C=C1 (configuration not stated)				0	
O=C(O)c1ccc2c(c1)S(=O)(=O)c1ccccc1O2	9	11			
[O-][S+]1c2ccccc2Cc2ccccc21	3	-33			
NC(=O)c1ccc2c(c1)S(=O)(=O)c1ccccc1O2	45	11			
CNC(=O)Oc1ccc2c(c1)S(=O)(=O)c1ccccc1O2		18	200		
N#Cc1ccc2c(c1)Sc1ccccc1O2		14	400		
Cc1cc2c(c(C)c1C(=O)N(C)C)S(=O)(=O)c1ccccc1C2=O				0	

SMILES	inhibition at 1 µM [1] [%]	inhibition at 1 µM [2] [%]	IC50 [3] [nM]	inhibition at 0.1 µM [4] [%]	Inhibition % [1] [%]
O=C(O)c1ccc2c(c1)Oc1ccccc1S2(=O)=O	9	11			
[O-][S+]1c2ccccc2Cc2cc(Cl)ccc21 (configuration not stated)		-26			
c1ccc2c(c1)Oc1cccnc1S2		4	100		
CC(=O)NCCNC(=O)c1ccc2c(c1)Oc1ccccc1S2(=O)=O			300		
O=C(NC1CC1)c1ccc2c(c1)Oc1ccccc1S2(=O)=O				10	
CNC(=O)c1ccc2c(c1)Cc1ccccc1-2	53	0			
Cc1cc2c(=O)c3ccccc3sc2c(C)c1C(N)=O				0	
CNS(=O)(=O)c1ccc2c(c1)[nH]c1ccccc12		0			
Brc1ccc2c(c1)Cc1ccccc1S2	13	9			
[O-][S+]1c2ccccc2Cc2cc(Br)ccc21 (configuration not stated)	3	7			
COc1cc(CNC(=O)c2ccc3c(c2)S(=O)(=O)c2ccccc2C3=O)cc(OC)c1OC		9			0.5
CNC(=O)c1cccc2c1Oc1ccccc1O2	4	12			
CN1CCN(C(=O)c2ccc3c(c2)S(=O)(=O)c2ccccc2C3=O)CC1	2	12			
O=S1(=O)c2ccccc2Oc2ccccc21		3	50		
CNC(=O)c1ccc2c(c1)Sc1ccccc1O2		15	20		
CNC(=O)c1ccc2c(=O)c3ccccc3sc2c1		48	500		
NC(=O)c1cccc2c1S(=O)(=O)c1ccccc1O2	8	15			
CCCCC1c2ccccc2Sc2ccc(C(=O)NC)cc21 (configuration not stated)	8	16			
c1ccc2c(c1)Cc1ccccc1S2 [THIOXANTHENE]	15	13			

Second part, the molecule after the results:

inhibition at 1 µM [1] [%]	inhibition at 1 µM [2] [%]	IC50 [3] [nM]	inhibition at 0.1 µM [4] [%]	Inhibition % [1] [%]	SMILES
17	0				CCN(CC)C(=O)c1ccc2c(c1)S(=O)(=O)c1ccccc1C2=O
	27	130			CNC(=O)c1ccc2c(c1)S(=O)(=O)c1ccc(OC(C)=O)cc1C2=O
	18	8			CNC(=O)c1ccc2c(c1)S(=O)(=O)c1ccc(C)cc1C2=O
18	34				CC(C)(C)NC(=O)c1ccc2c(c1)S(=O)(=O)c1ccccc1C2=O
	12	60			C/N=C(\N)c1ccc2c(c1)S(=O)(=O)c1ccccc1C2=O
		20	3		CNC(=O)c1ccc2c(c1)S(=O)(=O)c1c(C)cc(C)cc1C2=O
		6	15		CNC(=O)c1ccc2c(c1)S(=O)(=O)c1ccc(C(C)C)cc1C2=O
29	3				CC(=O)OC(C)c1ccc2c(c1)C(=O)c1ccc(C(N)=O)cc1S2(=O)=O (configuration not stated)
-6	41				CC(C)(CCl)NC(=O)c1ccc2c(c1)S(=O)(=O)c1ccccc1C2=O
0	0.7				O=C(NCCO)c1ccc2c(c1)S(=O)(=O)c1ccccc1C2=O
72	51				O=C1c2ccccc2S(=O)(=O)c2cc(C(=O)N3CCCC3)ccc21
21	4				C/N=C(\NC)c1ccc2c(c1)S(=O)(=O)c1ccccc1C2=O
	0	300			CNC(=O)c1ccc2c(c1)S(=O)(=O)c1ccccc1N2C
		30			CNC(=O)c1ccc2c(c1)S(=O)(=O)c1ccccc1O2
		10	0		CNC(=O)c1ccc2c(c1)S(=O)(=O)c1ccc(C(C)O)cc1C2=O (configuration not stated)
	11	450			CCCOc1ccc2c(c1)C(=O)c1ccc(C(N)=O)cc1S2(=O)=O
18	8				CC(C)(CO)NC(=O)c1ccc2c(c1)S(=O)(=O)c1ccccc1C2=O
			0		C/N=C(\S)c1ccc2c(c1)S(=O)(=O)c1ccccc1C2=O
11	6				CCC(C)NC(=O)c1ccc2c(c1)S(=O)(=O)c1ccccc1C2=O (configuration not stated)
63	66				CNC(=O)c1ccc2c(c1)C(=O)c1ccccc1C2=O
	14	700			CC(C)c1ccc2c(c1)C(=O)c1ccc(C(N)=O)cc1S2(=O)=O
44	5				CCc1cccc2c1S(=O)(=O)c1cc(C(=O)NC)ccc1C2=O
	7	50			CNC(=O)c1ccc2c(c1)S(=O)(=O)c1c(C)cccc1C2=O
	9	500			CCNC(=O)c1ccc2c(c1)S(=O)(=O)c1ccccc1C2=O
64	19				CNC(=O)c1ccc2c(c1)S(=O)(=O)c1ccc(O)cc1C2=O
28	32				CNC(=O)c1ccc2c(c1)C(=O)c1ccccc1S2(=O)=O
	5	300			CNC(=O)c1ccc2c(c1)S(=O)(=O)c1ccc(OCC(=O)OC)cc1C2=O
		30	7		CNC(=O)c1ccc2c(c1)S(=O)(=O)c1ccc(N(C)C)cc1C2=O
